For eleven molecules, CC50, EC50 and IC50 results are on record in ChEMBL document CHEMBL4364245 (Eur J Med Chem, 2019).

A short description of data set [1]: Cytotoxicity against chicken CEF cells assessed as reduction in cell viability incubated for 48 hrs by CCK8 assay. The data set is classed as cell-based, Gallus gallus. The gist of the method: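 Mock-infected chicken embryo fibroblasts received 2-fold serial dilutions of compound in DMEM with 1% FBS for 48 h at 37°C under 5% CO₂. Viability was read by CCK-8 (90 min, A450).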

Data set [2] deals with Influenza A virus. As to the kind of experiment: Antiviral activity against Influenza A virus (A/Chicken/Hebei/LZF/2014(H5N2)) infected in CEF cells assessed as reduction in virus-induced cytopathic effect incubated for 48 hrs by CCK-8 assay. The data set is classed as functional, organism-based.
The nature of data set [3]: Inhibition of influenza B virus (B/PHUKET/3073/2013)) Neuraminidase in using 4-MUNANA as substrate preincubated for 10 mins followed by substrate addition and measured after 40 mins by fluorescence based assay. The gist of the method:
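Influenza B/PHUKET/3073/2013 NA, in MES buffer at pH 6.5 with CaCl₂, was preincubated with inhibitor for 10 min at 37°C. MUNANA substrate was added for 40 min at 37°C, and the reaction was stopped with 0.2 M glycine-NaOH at pH 10.2. Fluorescence was read at ex 365 / em 455 nm minus substrate blanks. IC50 was taken from % inhibition curves, mean ± SD of three experiments.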

The subject of data set [4] is Influenza A virus. As to the kind of experiment: Antiviral activity against Influenza A virus (A/goose/Guangdong/SH7/2013(H5N1)) infected in CEF cells assessed as reduction in virus-induced cytopathic effect incubated for 48 hrs by CCK-8 assay. In kind it is functional, organism-based.
Data set [5] addresses Neuraminidase (Influenza A virus (A/Memphis/1/1971(H3N2)), UniProt P03471). Description: Inhibition of influenza A virus (A/Chicken/Hebei/LZF/2014(H5N2)) Neuraminidase N2 in using 4-MUNANA as substrate preincubated for 10 mins followed by substrate addition and measured after 40 mins by fluorescence based assay.

Where only a bound is given, the exact number is not on record here.

Chain of Neuraminidase (Influenza A virus (A/Memphis/1/1971(H3N2)), UniProt P03471) (P03471 whole entry): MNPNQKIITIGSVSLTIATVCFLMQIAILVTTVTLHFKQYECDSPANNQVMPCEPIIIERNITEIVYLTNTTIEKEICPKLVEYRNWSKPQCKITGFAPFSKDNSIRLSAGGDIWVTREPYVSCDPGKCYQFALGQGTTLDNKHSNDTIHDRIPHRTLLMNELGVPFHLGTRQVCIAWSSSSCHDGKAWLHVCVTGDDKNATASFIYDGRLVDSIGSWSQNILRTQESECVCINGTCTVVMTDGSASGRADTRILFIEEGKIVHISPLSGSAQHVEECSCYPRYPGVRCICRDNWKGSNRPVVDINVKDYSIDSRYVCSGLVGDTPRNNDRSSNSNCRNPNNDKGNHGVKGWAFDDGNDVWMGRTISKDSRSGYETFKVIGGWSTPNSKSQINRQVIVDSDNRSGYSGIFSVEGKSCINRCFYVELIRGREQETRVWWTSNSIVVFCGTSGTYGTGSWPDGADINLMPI

On to `CCC(CC)O[C@@H]1C=C(C(=O)N[C@@H](C(=O)O)C(C)C)C[C@H](NCc2ccc(SC)cc2)[C@H]1NC(C)=O`, for which the CC50 at 48 h in data set [1] is greater than 200 µM. Also, the concentration giving a half-maximal response (EC50) in the data set with Influenza A virus [2] is 26.6 µM; in the data set on Influenza A virus [4], greater than 100 µM. The molecule also came in with an IC50 in data set [3] greater than 100 µM.
In data set [5], `CCC(CC)O[C@@H]1C=C(C(=O)NCc2ccc(C(=O)O)cc2)C[C@H](NCc2ccc(N3CCCC3)cc2)[C@H]1NC(C)=O` displayed an IC50 of 4.7 µM.
Consider `CCC(CC)O[C@@H]1C=C(C(=O)O)C[C@H](NCc2ccc(SC)cc2)[C@H]1NC(C)=O`, for which the half-inhibitory concentration (IC50) in data set [5] is 8.34 µM; in data set [3] it was 7.97 µM. Also, the CC50 at 48 h in data set [1] was greater than 200 µM. Also, the values for the EC50 in the data set with Influenza A virus [2] and in the data set on Influenza A virus [4] were 0.48 µM and 0.66 µM, respectively.
With `CCC(CC)O[C@@H]1C=C(C(=O)NCc2ccc(F)cc2)C[C@H](NCc2ccc(N3CCCC3)cc2)[C@H]1NC(C)=O`, the 50% inhibitory concentration (IC50) in data set [5] came out at 48.4 µM.
Take `CCC(CC)O[C@@H]1C=C(C(=O)NCc2ccc(Cl)cc2)C[C@H](NCc2ccc(N3CCCC3)cc2)[C@H]1NC(C)=O`: in data set [5], the half-inhibitory concentration (IC50) was found to be 0.94 µM. Besides, in data set [1], the CC50 at 48 h came out at 77.1 µM. The EC50 with Influenza A virus [2] and with Influenza A virus [4] was greater than 100 µM each time.
On to `CCC(CC)O[C@@H]1C=C(C(=O)N[C@@H](C(=O)O)C(C)C)C[C@H](NCc2ccc(Sc3ccccc3)cc2)[C@H]1NC(C)=O`, for which the IC50 in data set [5] and in data set [3] was greater than 100 µM in each case.
As to `CCC(CC)O[C@@H]1C=C(C(=O)NCc2ccc(C(=O)O)cc2)C[C@H](NCc2ccc(Sc3ccccc3)cc2)[C@H]1NC(C)=O`, the IC50 in data set [5] is greater than 100 µM.
As to `CCC(CC)O[C@@H]1C=C(C(=O)NCc2ccc(Cl)cc2)C[C@H](NCc2ccc(SC)cc2)[C@H]1NC(C)=O`, the IC50 in data set [3] is greater than 100 µM.
As for `CCC(CC)O[C@@H]1C=C(C(=O)NCc2ccc(C(=O)O)cc2)C[C@H](NCc2ccc(N(CC)CC)cc2)[C@H]1NC(C)=O`, the IC50 in data set [5] stood at 13.3 µM.
Same read-out and setting: to `CCC(CC)O[C@@H]1C=C(C(=O)N[C@@H](C(=O)O)C(C)C)C[C@H](NCc2ccc(N3CCCC3)cc2)[C@H]1NC(C)=O` belongs 2.41 µM.
As for `CCC(CC)O[C@@H]1C=C(C(=O)O)C[C@H](N)[C@H]1NC(C)=O` [OSELTAMIVIR CARBOXYLATE], the CC50 at 48 h in data set [1] is greater than 200 µM. For the same molecule, the 50% effective concentration (EC50) was determined as 0.17 µM in the data set with Influenza A virus [2] and 0.82 µM in the data set on Influenza A virus [4]. Moreover, in data set [3], it took 0.037 µM to reach half-maximal inhibition (IC50).
